Reference: ChEMBL document CHEMBL3611989, “Discovery and characterization of aryl isonitriles as a new class of compounds versus methicillin- and vancomycin-resistant Staphylococcus aureus” (Eur J Med Chem, 2015)
In brackets after ≈: the same amount, converted by molar mass.

How the values were obtained:
[1] = tested on: J774; experiment: Cytotoxicity against mouse J774 cells assessed as reduction in cell viability at 64 uM incubated for 2 hrs by MTS assay; type: cell-based; details: j774, 2 h
In short: (§1)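 Murine J774 macrophages grown in DMEM with 10% FBS at 37 °C, 5% CO2. Compounds were tested in triplicate at 16, 32, 64 and 128 μM for 2 h, with DMSO-matched vehicle controls. MTS reagent was then added and absorbance read at OD490. Viability is given as percent of DMSO-treated cells (mean of triplicate ± standard deviation), compared by paired t-test (P < 0.05).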

[2] = tested on: Staphylococcus aureus; experiment: Antimicrobial activity against vancomycin-intermediate-resistant Staphylococcus aureus NRS1 assessed as reduction in bacterial growth incubated for 18 to 20 hrs at 37 degC by broth microdilution method; type: functional
In short: (§2)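 Modified CLSI broth microdilution. Bacterial suspension of about 1 × 10^5 CFU/mL in tryptic soy broth. Each agent was added in triplicate to the first row and serially diluted down the plate. Plates were incubated at 37 °C for 18-20 h. MIC was read as the lowest concentration with no visible growth.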

[3] = tested on: Staphylococcus aureus; experiment: Antimicrobial activity against methicillin-resistant Staphylococcus aureus USA500 assessed as reduction in bacterial growth incubated for 18 to 20 hrs at 37 degC by broth microdilution method; type: functional; in short: as §2
[4] = tested on: Staphylococcus aureus; experiment: Antimicrobial activity against methicillin-resistant Staphylococcus aureus USA100 assessed as reduction in bacterial growth incubated for 18 to 20 hrs at 37 degC by broth microdilution method; type: functional; in short: as §2
[5] = tested on: Staphylococcus aureus; experiment: Antimicrobial activity against methicillin-sensitive Staphylococcus aureus NRS72 assessed as reduction in bacterial growth incubated for 18 to 20 hrs at 37 degC by broth microdilution method; type: functional; in short: as §2
[6] = tested on: Staphylococcus aureus; experiment: Antimicrobial activity against methicillin-resistant Staphylococcus aureus NRS119 assessed as reduction in bacterial growth incubated for 18 to 20 hrs at 37 degC by broth microdilution method; type: functional; in short: as §2
[7] = tested on: J774; experiment: Cytotoxicity against mouse J774 cells assessed as reduction in cell viability at 32 uM incubated for 2 hrs by MTS assay; type: cell-based; details: j774, 2 h; in short: as §1
[8] = tested on: Staphylococcus aureus; experiment: Antimicrobial activity against methicillin-resistant Staphylococcus aureus USA300 assessed as reduction in bacterial growth incubated for 18 to 20 hrs at 37 degC by broth microdilution method; type: functional; in short: as §2
[9] = tested on: Staphylococcus aureus; experiment: Antimicrobial activity against methicillin-resistant Staphylococcus aureus USA200 assessed as reduction in bacterial growth incubated for 18 to 20 hrs at 37 degC by broth microdilution method; type: functional; in short: as §2
[10] = tested on: Staphylococcus aureus; experiment: Antimicrobial activity against vancomycin-resistant Staphylococcus aureus VRS2 assessed as reduction in bacterial growth incubated for 18 to 20 hrs at 37 degC by broth microdilution method; type: functional; in short: as §2
[11] = tested on: Staphylococcus aureus; experiment: Antimicrobial activity against methicillin-resistant Staphylococcus aureus USA700 assessed as reduction in bacterial growth incubated for 18 to 20 hrs at 37 degC by broth microdilution method; type: functional; in short: as §2
[12] = tested on: J774; type: cell-based; details: mouse, j774, 2 h, 128 µM
[13] = tested on: Staphylococcus aureus; experiment: Bactericidal activity against methicillin-resistant Staphylococcus aureus USA300; type: functional
[14] = Metabolic stability in human liver microsomes assessed as compound remaining incubated for 60 mins in presence of NADPH; type: ADME; details: read-out: Stability
[15] = Metabolic stability in human liver microsomes assessed as compound remaining incubated for 60 mins in absence of NADPH; type: ADME; details: read-out: Stability
[16] = tested on: J774; experiment: Cytotoxicity against mouse J774 cells assessed as reduction in cell viability up to 64 uM incubated for 2 hrs by MTS assay; type: cell-based; details: j774, 2 h; in short: as §1
[17] = Selectivity index, ratio of cytotoxicity against mouse J774 cells by MTS assay to MIC for methicillin-resistant Staphylococcus aureus; type: toxicity, cell-based; details: read-out: Selectivity Index
[18] = Kinetic solubility of the compound in PBS; type: physicochemical; details: read-out: Kinetic_solubility

SMILES | Activity [1] | MIC [2] | MIC [3] | MIC [4] | MIC [5] | MIC [6] | Activity [7] | MIC [8] | MIC [9] | MIC [10] | MIC [11] | Activity [12] | MBC [13] | remaining at 1 h [14] | remaining at 1 h [15] | Activity [16] | selectivity ratio [17] | solubility kinetic [18]
[C-]#[N+]c1ccccc1/C=C/c1ccc(C(F)(F)F)cc1 | Non-toxic | 2 µM (≈ 0.547 µg/mL) | 16 µM (≈ 4.37 µg/mL) | 4 µM (≈ 1.09 µg/mL) | 4 µM (≈ 1.09 µg/mL) | 16 µM (≈ 4.37 µg/mL) | Non-toxic | 8 µM (≈ 2.19 µg/mL) | 2 µM (≈ 0.547 µg/mL) | 16 µM (≈ 4.37 µg/mL) | 2 µM (≈ 0.547 µg/mL) | Toxic |  |  |  |  |  | 
[C-]#[N+]c1ccccc1/C=C/c1ccccc1C(F)(F)F | Non-toxic | 8 µM (≈ 2.19 µg/mL) | 16 µM (≈ 4.37 µg/mL) | 16 µM (≈ 4.37 µg/mL) | 8 µM (≈ 2.19 µg/mL) | > 128 µM | Non-toxic | 32 µM (≈ 8.74 µg/mL) | 16 µM (≈ 4.37 µg/mL) | 32 µM (≈ 8.74 µg/mL) | 16 µM (≈ 4.37 µg/mL) | Toxic |  |  |  |  |  | 
[C-]#[N+]c1ccccc1/C=C/c1cccc(OC)c1 | Non-toxic | 4 µM (≈ 0.941 µg/mL) | 32 µM (≈ 7.53 µg/mL) | 8 µM (≈ 1.88 µg/mL) | 8 µM (≈ 1.88 µg/mL) | 32 µM (≈ 7.53 µg/mL) | Non-toxic | 16 µM (≈ 3.76 µg/mL) | 4 µM (≈ 0.941 µg/mL) | 32 µM (≈ 7.53 µg/mL) | 16 µM (≈ 3.76 µg/mL) | Non-toxic |  |  |  |  |  | 
[C-]#[N+]c1ccccc1-c1ccc2ccccc2c1 | Non-toxic | 4 µM (≈ 0.917 µg/mL) | 32 µM (≈ 7.34 µg/mL) | 16 µM (≈ 3.67 µg/mL) | 16 µM (≈ 3.67 µg/mL) | 32 µM (≈ 7.34 µg/mL) | Non-toxic | 64 µM (≈ 14.7 µg/mL) | 64 µM (≈ 14.7 µg/mL) | 64 µM (≈ 14.7 µg/mL) | 16 µM (≈ 3.67 µg/mL) | Toxic |  |  |  |  |  | 
[C-]#[N+]c1ccccc1/C=C(\CC)c1ccccc1 | Non-toxic | 8 µM (≈ 1.87 µg/mL) | 32 µM (≈ 7.47 µg/mL) | 8 µM (≈ 1.87 µg/mL) | 8 µM (≈ 1.87 µg/mL) | 64 µM (≈ 14.9 µg/mL) | Non-toxic | 32 µM (≈ 7.47 µg/mL) | 16 µM (≈ 3.73 µg/mL) | 32 µM (≈ 7.47 µg/mL) | 8 µM (≈ 1.87 µg/mL) | Non-toxic | > 128 µM |  |  |  |  | 
CC(=O)CC(c1ccccc1)c1c(O)c2ccccc2oc1=O (stereo not drawn) [WARFARIN] |  |  |  |  |  |  |  |  |  |  |  |  |  | 93% | 94% |  |  | 
[C-]#[N+]c1ccccc1/C=C/c1cccc(F)c1 | Toxic | 8 µM (≈ 1.79 µg/mL) | 128 µM (≈ 28.6 µg/mL) | 16 µM (≈ 3.57 µg/mL) | 8 µM (≈ 1.79 µg/mL) | 128 µM (≈ 28.6 µg/mL) | Non-toxic | 32 µM (≈ 7.14 µg/mL) | 16 µM (≈ 3.57 µg/mL) | 128 µM (≈ 28.6 µg/mL) | 16 µM (≈ 3.57 µg/mL) | Toxic |  |  |  |  |  | 
CC/C(=C\c1ccccc1)c1ccccc1 | Non-toxic | > 128 µM | > 128 µM | > 128 µM | > 128 µM | > 128 µM | Non-toxic | > 128 µM | > 128 µM | > 128 µM | > 128 µM | Toxic |  |  |  | Non-toxic |  | 
[C-]#[N+]c1cccc(/C=C/c2ccccc2)c1 | Non-toxic | 32 µM (≈ 6.57 µg/mL) | > 128 µM | 32 µM (≈ 6.57 µg/mL) | 16 µM (≈ 3.28 µg/mL) | 64 µM (≈ 13.1 µg/mL) | Non-toxic | 16 µM (≈ 3.28 µg/mL) | 32 µM (≈ 6.57 µg/mL) | 32 µM (≈ 6.57 µg/mL) | 16 µM (≈ 3.28 µg/mL) | Toxic |  |  |  |  |  | 
[C-]#[N+]c1ccccc1/C=C/c1cccnc1 | Non-toxic | 64 µM (≈ 13.2 µg/mL) | 32 µM (≈ 6.6 µg/mL) | 32 µM (≈ 6.6 µg/mL) | 64 µM (≈ 13.2 µg/mL) | 64 µM (≈ 13.2 µg/mL) | Non-toxic | 16 µM (≈ 3.3 µg/mL) | 32 µM (≈ 6.6 µg/mL) | 32 µM (≈ 6.6 µg/mL) | 32 µM (≈ 6.6 µg/mL) | Non-toxic |  |  |  |  |  | 
[C-]#[N+]c1ccccc1/C=C/c1ccc(C)cc1 | Non-toxic | 4 µM (≈ 0.877 µg/mL) | 32 µM (≈ 7.02 µg/mL) | 4 µM (≈ 0.877 µg/mL) | 16 µM (≈ 3.51 µg/mL) | 64 µM (≈ 14 µg/mL) | Non-toxic | 16 µM (≈ 3.51 µg/mL) | 4 µM (≈ 0.877 µg/mL) | 32 µM (≈ 7.02 µg/mL) | 8 µM (≈ 1.75 µg/mL) | Toxic |  |  |  |  |  | 
[C-]#[N+]c1ccccc1/C=C/c1ccc(F)cc1 | Non-toxic | 4 µM (≈ 0.893 µg/mL) | 16 µM (≈ 3.57 µg/mL) | 8 µM (≈ 1.79 µg/mL) | 4 µM (≈ 0.893 µg/mL) | 16 µM (≈ 3.57 µg/mL) | Non-toxic | 8 µM (≈ 1.79 µg/mL) | 2 µM (≈ 0.446 µg/mL) | 32 µM (≈ 7.14 µg/mL) | 8 µM (≈ 1.79 µg/mL) | Toxic |  |  |  |  |  | 
[C-]#[N+]c1ccccc1/C=C/c1ccc(OC)cc1 | Non-toxic | 4 µM (≈ 0.941 µg/mL) | > 128 µM | 8 µM (≈ 1.88 µg/mL) | 4 µM (≈ 0.941 µg/mL) | 32 µM (≈ 7.53 µg/mL) | Non-toxic | 16 µM (≈ 3.76 µg/mL) | 2 µM (≈ 0.471 µg/mL) | 32 µM (≈ 7.53 µg/mL) | 8 µM (≈ 1.88 µg/mL) | Toxic |  |  |  |  |  | 
[C-]#[N+]c1ccccc1/C=C/c1ccccc1 | Non-toxic | 2 µM (≈ 0.411 µg/mL) | 32 µM (≈ 6.57 µg/mL) | 2 µM (≈ 0.411 µg/mL) |  | 4 µM (≈ 0.821 µg/mL) | Non-toxic | 4 µM (≈ 0.821 µg/mL) | 4 µM (≈ 0.821 µg/mL) | 32 µM (≈ 6.57 µg/mL) | 4 µM (≈ 0.821 µg/mL) | Toxic |  | 24% | 51% | Non-toxic | 16 | 15.6 µM (≈ 3.2 µg/mL)
[C-]#[N+]c1ccccc1/C=C/c1ccccn1 | Non-toxic | 64 µM (≈ 13.2 µg/mL) | 64 µM (≈ 13.2 µg/mL) | 64 µM (≈ 13.2 µg/mL) | 64 µM (≈ 13.2 µg/mL) | 128 µM (≈ 26.4 µg/mL) | Non-toxic | 16 µM (≈ 3.3 µg/mL) | 64 µM (≈ 13.2 µg/mL) | 32 µM (≈ 6.6 µg/mL) | 32 µM (≈ 6.6 µg/mL) | Toxic |  |  |  |  |  | 
[C-]#[N+]c1ccccc1/C=C/c1ccccc1F | Non-toxic | 4 µM (≈ 0.893 µg/mL) | 16 µM (≈ 3.57 µg/mL) | 8 µM (≈ 1.79 µg/mL) | 4 µM (≈ 0.893 µg/mL) | 32 µM (≈ 7.14 µg/mL) | Non-toxic | 16 µM (≈ 3.57 µg/mL) | 2 µM (≈ 0.446 µg/mL) | 32 µM (≈ 7.14 µg/mL) | 8 µM (≈ 1.79 µg/mL) | Toxic |  |  |  |  |  | 
